Results reported in ChEMBL document CHEMBL3813686, “Biologically Active Acetylenic Amino Alcohol and N-Hydroxylated 1,2,3,4-Tetrahydro-β-carboline Constituents of the New Zealand Ascidian Pseudodistoma opacum” (J Nat Prod, 2016).
Values after ≈ are worked out from the molar mass of the structure shown. Active and inactive are the calls of the source. The calls are words filed in the database; no cut-off is given here.

Legend:
[1] = tested on: Mycobacterium tuberculosis; experiment: Antibacterial activity against Mycobacterium tuberculosis BSG001 incubated overnight by microbroth-dilution method; type: functional
In short: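 M. tuberculosis H37Rv carrying a bacterial luciferase vector, grown 2 weeks at 37 °C (100 rpm) in Middlebrook 7H9 with ADC and glycerol. Assay medium was 7H9 without Tween or kanamycin. Compounds in DMSO were tested in doubling dilutions from 64 to 1 μg/mL, with untreated and DMSO controls, incubated overnight at 37 °C. Triplicate wells per concentration; three separate experiments.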

[2] = tested on: Escherichia coli; experiment: Antibacterial activity against Escherichia coli ATCC 25922 incubated overnight by microbroth-dilution method; type: functional
In short: (§1)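 Mueller Hinton broth cultures were grown overnight at 37 °C with shaking at 200 rpm. Inoculum was adjusted to approximately 5 × 10^5 cfu/mL final, confirmed by retrospective plating. Compounds were dissolved in DMSO and tested in doubling dilutions, with untreated and DMSO controls. Plates were incubated overnight at 37 °C. Each concentration was run in triplicate on three separate occasions.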

[3] = tested on: Staphylococcus aureus; experiment: Antibacterial activity against Staphylococcus aureus XEN36 incubated overnight by microbroth-dilution method; type: functional; in short: as §1
[4] = tested on: Escherichia coli; experiment: Bactericidal activity against Escherichia coli ATCC 25922 incubated overnight by microbroth-dilution method; type: functional
In short: (§2)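 Broth from the MIC wells (standard microbroth dilution, ~5 × 10^5 cfu/mL in Mueller Hinton broth) was transferred into fresh medium and incubated overnight at 37 °C, then scored for growth. Cell dilutions were also plated. MBC was taken as a reduction of at least 3 logs from the initial inoculum.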

[5] = tested on: Staphylococcus aureus; experiment: Bactericidal activity against Staphylococcus aureus XEN36 incubated overnight by microbroth-dilution method; type: functional; in short: as §2
[6] = tested on: Mycobacterium tuberculosis; experiment: Bactericidal activity against Mycobacterium tuberculosis BSG001 incubated overnight by microbroth-dilution method; type: functional
In short: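 Broth microdilution on luciferase-tagged M. tuberculosis H37Rv in 7H9 medium without Tween or kanamycin, using DMSO-dissolved compounds at 64–1 μg/mL (doubling) and incubating overnight at 37 °C. 5 μL from the MIC wells went into 195 μL fresh medium and was incubated overnight at 37 °C. Dilutions were also plated. MBC was taken as at least a 3-log drop from the initial inoculum.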

[7] = tested on: Plasmodium falciparum; experiment: Antiplasmodial activity against chloroquine-resistant Plasmodium falciparum FcB1/Columbia infected in erythrocytes assessed as inhibition of parasite growth after 48 hrs by 3H-hypoxanthine incorporation assay; type: functional, organism-based
[8] = tested on: Escherichia coli; experiment: Antibacterial activity against Escherichia coli ATCC 25922 after 16 hrs by resazurin dye based fluorescence assay; type: functional; conditions: ATCC 25922, 16 h
[9] = tested on: Staphylococcus aureus; experiment: Antibacterial activity against Staphylococcus aureus ATCC 25923 after 16 hrs by resazurin dye based fluorescence assay; type: functional; conditions: ATCC 25923, 16 h
[10] = tested on: Mycobacterium tuberculosis; experiment: Antibacterial activity against Mycobacterium tuberculosis H37Ra after 7 days by resazurin dye based fluorescence assay; type: functional; conditions: 168 h
[11] = tested on: Escherichia coli; experiment: Antibacterial activity against Escherichia coli after 24 hrs by broth macrodilution method; type: functional

| SMILES | MBC [4] | MIC [1] | MIC [2] | MBC [5] | MBC [6] | MIC [3] | also measured |
| --- | --- | --- | --- | --- | --- | --- | --- |
| C=CCCC#CC#CCCCCCCC[C@@H](CNC(=O)c1ccccc1)OC(=O)c1ccccc1 | – | – | – | – | – | – | Activity [1]: inactive; Activity [2]: inactive; Activity [3]: inactive |
| CO[C@H]1/C=C/O[C@@]2(C)Oc3c(C)c(O)c4c(O)c(c(/C=N/N5CCN(C)CC5)c(O)c4c3C2=O)NC(=O)/C(C)=C\C=C\[C@H](C)[C@H](O)[C@@H](C)[C@@H](O)[C@@H](C)[C@H](OC(C)=O)[C@@H]1C [RIFAMPIN] | 8 µg/mL | 0.161 µg/mL | 8 µg/mL | 0.008 µg/mL | 0.161 µg/mL | 4 ng/mL | – |
| N=C(N)NCCCCC1NCCc2c1n(O)c1cc(Br)ccc21 (configuration not stated) | 106 µM | 106 µM | 106 µM | 53 µM | 106 µM | 53 µM | IC50 [7]: 3.8 µM |
| CCCCCCCCCCC[C@H](O)[C@H](C)N | – | – | – | – | – | – | MIC [8]: 33 µM (≈ 7.57 µg/mL); MIC [9]: 33 µM (≈ 7.57 µg/mL); MIC [10]: 33 µM (≈ 7.57 µg/mL) |
| C=CCCC#CC#CCCCCCCC[C@H](O)CN | > 128 µg/mL | 85 µM | 170 µM | 32 µg/mL | 64 µg/mL | 85 µM | – |
| CCCCC/C=C\C/C=C\CC/C=C/C[C@H](O)[C@H](C)N | – | – | – | – | – | – | MIC [11]: 360 µM (≈ 101 µg/mL) |
| C=CCCCCCC/C=C\C[C@H](O)[C@H](C)N | – | – | – | – | – | – | MIC [11]: 196 µM (≈ 44.2 µg/mL) |
